Measured values as given in ChEMBL document CHEMBL4229337, “Design, synthesis and biological evaluation of 1-hydroxy-2-phenyl-4-pyridyl-1H-imidazole derivatives as xanthine oxidase inhibitors” (Eur J Med Chem, 2018).

target: T1, Xanthine dehydrogenase/oxidase (Bos taurus, UniProt P80457); experiment: Inhibition of bovine xanthine oxidase assessed as reduction in uric acid formation at 10 ug/ml using xanthine as substrate preincubated for 15 mins followed by substrate addition by spectrophotometric analysis; conditions: cattle
T1 sequence (P80457 whole entry): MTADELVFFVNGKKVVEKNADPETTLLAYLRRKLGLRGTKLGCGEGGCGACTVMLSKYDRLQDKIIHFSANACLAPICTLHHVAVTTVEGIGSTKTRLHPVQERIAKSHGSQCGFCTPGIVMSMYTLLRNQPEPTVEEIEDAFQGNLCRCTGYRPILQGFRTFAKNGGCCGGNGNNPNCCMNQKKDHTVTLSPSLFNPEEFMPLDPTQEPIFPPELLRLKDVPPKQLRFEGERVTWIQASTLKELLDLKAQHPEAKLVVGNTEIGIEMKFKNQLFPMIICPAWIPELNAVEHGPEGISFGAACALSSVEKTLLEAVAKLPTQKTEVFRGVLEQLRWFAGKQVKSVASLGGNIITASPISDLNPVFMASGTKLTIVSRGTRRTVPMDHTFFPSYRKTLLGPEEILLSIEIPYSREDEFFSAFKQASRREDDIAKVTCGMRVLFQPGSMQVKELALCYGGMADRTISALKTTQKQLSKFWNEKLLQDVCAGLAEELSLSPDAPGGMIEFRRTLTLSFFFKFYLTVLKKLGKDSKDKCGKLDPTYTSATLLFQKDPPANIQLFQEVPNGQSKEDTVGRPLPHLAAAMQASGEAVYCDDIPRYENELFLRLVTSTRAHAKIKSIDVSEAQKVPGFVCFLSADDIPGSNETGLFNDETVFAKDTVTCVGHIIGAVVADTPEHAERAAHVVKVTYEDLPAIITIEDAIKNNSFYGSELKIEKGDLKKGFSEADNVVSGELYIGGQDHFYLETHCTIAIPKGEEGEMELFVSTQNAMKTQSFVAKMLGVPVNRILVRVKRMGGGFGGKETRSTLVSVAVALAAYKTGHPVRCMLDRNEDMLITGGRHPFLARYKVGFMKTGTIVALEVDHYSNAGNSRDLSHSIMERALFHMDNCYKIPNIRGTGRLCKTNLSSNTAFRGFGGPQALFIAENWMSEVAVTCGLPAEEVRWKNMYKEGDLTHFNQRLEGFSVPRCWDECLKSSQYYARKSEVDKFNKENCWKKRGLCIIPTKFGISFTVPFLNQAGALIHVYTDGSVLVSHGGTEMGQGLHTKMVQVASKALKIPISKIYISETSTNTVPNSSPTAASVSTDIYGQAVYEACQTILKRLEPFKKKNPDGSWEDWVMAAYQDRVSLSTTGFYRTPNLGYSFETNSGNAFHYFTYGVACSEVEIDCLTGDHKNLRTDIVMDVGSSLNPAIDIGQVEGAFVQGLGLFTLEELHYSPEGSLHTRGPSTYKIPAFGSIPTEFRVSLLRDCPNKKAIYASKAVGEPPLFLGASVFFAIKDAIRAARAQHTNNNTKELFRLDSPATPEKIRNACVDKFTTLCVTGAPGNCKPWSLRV
How it was run: (§1)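 XO (15 U/L) in 0.1 M sodium pyrophosphate buffer pH 8.3 with 0.3 mM Na₂EDTA, preincubated 15 min with test compound; reaction started by adding 64 μM xanthine. Inhibition read as lowered uric acid concentration, in triplicate. Single-point screen at 10 µg/mL; compounds above 50% inhibition were then run over a wide concentration range to derive IC₅₀.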

SMILES | inhibition (INH) [%]
N#Cc1cccc(-c2nc(-c3cccnc3)cn2O)c1 | < 50
CC(C)COc1ccc(-c2nc(-c3ccncc3)cn2O)cc1C#N | < 50
CC(C)Oc1ccc(-c2nc(-c3cccnc3)cn2O)cc1C#N | < 50

Now from value to molecule:

inhibition (INH) [%] | SMILES
< 50 | N#Cc1cccc(-c2nc(-c3ccncc3)cn2O)c1
< 50 | C=CCOc1ccc(-c2nc(-c3ccncc3)cn2O)cc1C#N
< 50 | CCC(C)Oc1ccc(-c2nc(-c3cccnc3)cn2O)cc1C#N (configuration not stated)
< 50 | COc1ccc(-c2nc(-c3cccnc3)cn2O)cc1C#N

target: T1, Xanthine dehydrogenase/oxidase; experiment: Mixed-type inhibition of bovine xanthine oxidase assessed as reduction in uric acid formation using xanthine as substrate preincubated for 15 mins followed by substrate addition by spectrophotometry based Lineweaver-Burk plot analysis; conditions: cattle

SMILES | inhibition (INH)
CC(C)CCOc1ccc(-c2nc(-c3ccncc3)cn2O)cc1C#N | Active

target: T1, Xanthine dehydrogenase/oxidase; experiment: Inhibition of bovine xanthine oxidase assessed as reduction in uric acid formation using xanthine as substrate preincubated for 15 mins followed by substrate addition by spectrophotometric analysis; conditions: not given; how it was run: as §1

SMILES | pIC50 | IC50 [µM]
N#Cc1cc(-n2cc(-c3ccncc3)nn2)ccc1OCc1ccccc1 | 4.35 | –
CCC(C)Oc1ccc(-n2cc(-c3ccncc3)nn2)cc1C#N (configuration not stated) | 4.74 | –
CC(C)COc1ccc(-c2nc(-c3cccnc3)cn2O)cc1C#N | 4.99 | 10.3
COc1ccc(-c2nc(-c3ccncc3)cn2O)cc1C#N | 4.81 | 15.4
COc1ccc(COc2ccc(-n3cc(-c4ccncc4)nn3)cc2C#N)cc1 | 4.63 | –
CC(C)Oc1ccc(-n2cc(-c3ccncc3)nn2)cc1C#N | 4.6 | –
CC(C)CCOc1ccc(-c2nc(-c3cccnc3)cn2O)cc1C#N | 5.17 | 6.73
CC(C)CCOc1ccc(-n2cc(-c3ccncc3)nn2)cc1C#N | 5.09 | –
COCOc1ccc(-c2nc(-c3ccnc(C)c3)n[nH]2)cc1C#N | 7.62 | –
CCOC(=O)c1cc(-c2nnc(-c3ccnc(C)c3)[nH]2)ccc1OCC(C)C | 7.7 | –
CCCCOCCOCCOc1ccc(-c2nnc(-c3ccnc(C)c3)[nH]2)cc1C#N | 7.59 | –
Cc1cc(-c2n[nH]c(-c3ccc(OCC(C)C)c(C#N)c3)n2)ccn1 | 7.77 | –
Cc1cc(-c2n[nH]c(-c3ccc(OCC4COC(C)(C)O4)c(C#N)c3)n2)ccn1 (configuration not stated) | 7.22 | –
N#Cc1cc(-c2n[nH]c(-c3ccncc3)n2)ccn1 [TOPIROXOSTAT] | – | 0.0048

Next, values leading:

pIC50 | IC50 [µM] | SMILES
5.17 | – | N#Cc1cc(-n2cc(-c3ccncc3)nn2)ccc1OC1CCCC1
5.02 | 9.62 | C=CCOc1ccc(-c2nc(-c3cccnc3)cn2O)cc1C#N
6.19 | 0.64 | CC(C)CCOc1ccc(-c2nc(-c3ccncc3)cn2O)cc1C#N
4.68 | – | CCCCOc1ccc(-n2cc(-c3ccncc3)nn2)cc1C#N
5.36 | 4.35 | CCC(C)Oc1ccc(-c2nc(-c3ccncc3)cn2O)cc1C#N (configuration not stated)
5.32 | 4.75 | CC(C)Oc1ccc(-c2nc(-c3ccncc3)cn2O)cc1C#N
4.79 | – | CCCCCOc1ccc(-n2cc(-c3ccncc3)nn2)cc1C#N
7.51 | – | COCCOCCOc1ccc(-c2nc(-c3ccnc(C)c3)n[nH]2)cc1C#N
8 | – | Cc1cc(-c2nc(-c3ccc(OCC(C)C)c([N+](=O)[O-])c3)n[nH]2)ccn1
7.62 | – | COCCOCOc1ccc(-c2nc(-c3ccnc(C)c3)n[nH]2)cc1C#N
7.68 | – | Cc1cc(-c2nnc(-c3ccc(OCCOCCOCCCl)c(C#N)c3)[nH]2)ccn1
6.96 | – | Cc1cc(-c2nnc(-c3ccc(OCC(=O)O)c(C#N)c3)[nH]2)ccn1
7.4 | – | Cc1cc(-c2n[nH]c(-c3ccc(OCCO)c(C#N)c3)n2)ccn1
7.19 | – | COCCOc1ccc(-c2nc(-c3ccnc(C)c3)n[nH]2)cc1C#N
7.37 | – | Cc1cc(-c2n[nH]c(-c3ccc(O)c(C#N)c3)n2)ccn1
5.23 | – | CC(C)COc1ccc(-c2nc(-c3cccnc3)n[nH]2)cc1[N+](=O)[O-]
8 | – | CC(C)COc1ccc(-c2nnc(-c3ccnc(Cl)c3)[nH]2)cc1[N+](=O)[O-]

same assay, conditions: cattle

SMILES | inhibition (INH)
CC(C)CCOc1ccc(-c2nc(-c3ccncc3)cn2O)cc1C#N | Dose-dependent effect
